High-throughput results (PubChem)
APP 5'UTR act = activators of APP 5'UTR luciferase reporter, primary screen, SH-SY5Y cells; AID 1276, 2008; 1% of 190,000 active; activation, % at 2 µM; SH-SY5Y APP 5'UTR luciferase reporter, luminescence; zero percent = DMSO vehicle wells;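 active = activation above a set limit, based on mean plus 3 SD of controls, cut at about 140% in these data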
Pf gamet viab = late stage P. falciparum gametocyte viability inhibitors, primary screen, ATP luminescence, HTS; 0.065% of 150,000 active; AID 743093, 2013; P. falciparum stage V gametocytes, 24 h; inhibition, % at 10.9 µM;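 active = inhibition above the mean plus 3 SD of compounds within the control limits, set per campaign, cut at about 38% in these data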
NF-kB expr up = activators of NF-kB expression in neurons, primary screen, cell-based, HTS. 1.6% of 190,000 active. human neuronal cells, NF-kB reporter expression; stronger effect = higher value. AID 1239, 2008. fold change at 12.5 µM; in the data active = fold change above about 3.3
STAT1 activator = STAT1 signaling activators, primary screen, cell-based, HTS, luciferase reporter; NIH 3T3 STAT1-luciferase reporter, IFN-gamma, luminescence; 100% = IFN-gamma alone, no compound; activation (% of control), % at 5.5 µM; 2.6% of 200,000 active;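 active = activation above the screen-wide mean activation plus 3 SD, cut at about 130% in these data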
FLuc inh counter = firefly luciferase enzyme inhibitors, primary screen, artefact control for luciferase-based inhibitor screens, biochemical, luminescence, ATPLite; 10 min; inhibition, % at 10 µM; 1.5% of 200,000 active;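 active = inhibition above about 50% when tested at 10 µM, limit read from the data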
Target sequence (P08659 whole entry, looked up): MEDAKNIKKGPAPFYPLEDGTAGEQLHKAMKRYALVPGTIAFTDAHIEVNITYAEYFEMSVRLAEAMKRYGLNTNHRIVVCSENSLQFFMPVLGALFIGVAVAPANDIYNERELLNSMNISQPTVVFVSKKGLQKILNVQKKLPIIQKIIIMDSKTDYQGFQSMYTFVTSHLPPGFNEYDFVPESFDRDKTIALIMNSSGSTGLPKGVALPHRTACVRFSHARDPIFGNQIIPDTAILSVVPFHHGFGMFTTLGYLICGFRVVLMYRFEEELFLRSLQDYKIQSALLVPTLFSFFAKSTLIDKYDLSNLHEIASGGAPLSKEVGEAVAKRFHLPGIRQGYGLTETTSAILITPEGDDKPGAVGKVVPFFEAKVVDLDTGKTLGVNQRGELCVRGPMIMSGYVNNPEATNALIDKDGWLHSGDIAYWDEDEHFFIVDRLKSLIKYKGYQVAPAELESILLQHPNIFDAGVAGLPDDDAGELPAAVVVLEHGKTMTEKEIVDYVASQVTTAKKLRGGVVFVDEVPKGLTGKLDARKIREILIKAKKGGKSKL
FLuc act counter = FLuc activators, initial screening, artefact control for FLuc-dependent activation tests, biochemical, ATPlite luminescence. Luciferin 4-monooxygenase (Photinus pyralis), P08659. ATPlite luciferase biochemical, 10 min; 0 = ATP-free wells, 1 = DMSO control. activation factor at 10 µM. 200,000 tested, under 10 active. AID 1027, 2008;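 active = luciferase activation factor, scaled between plate controls, of at least 2 with compound at 10 µM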
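test system = cell-free luciferase reagent | medium = PBS as buffer for the ATP substrate | dosing = test compounds dosed from 2 mM stocks in 100% DMSO | incubation = 10 min at ambient temperature | detection = luminescence measurement of luciferase light output | benchmarks = low control with PBS replacing ATP, high control enzyme plus ATP without compound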
Hits are given with their value; - = inactive; . = no result given. Rows were chosen to be rich in hits. Some 3.5% of all compounds tested hit in one or more screens of this group.

SMILES	APP 5'UTR act	Pf gamet viab	NF-kB expr up	STAT1 activator	FLuc inh counter	FLuc act counter
COC(=O)c1ccc(NC(=O)c2ccccc2C(=O)Nc2ccc(C(=O)OC)cc2)cc1	.	-	.	.	.	.
CCc1ccc(C(=O)COC(=O)c2cccc(N3C(=O)c4c(C)nc5ccccc5c4C3=O)c2)cc1	-	-	-	-	51	-
CCOc1ccc(NC(=O)c2ccccc2O)cc1	-	.	6.3	-	87	-
Cc1cccc(-c2nnc(-c3ccccc3)o2)c1	-	-	-	132	-	-
O=c1cc(-c2ccncc2)oc2ccccc12	-	-	-	-	-	-
COC(=O)Nc1ccc(OCc2ccccc2)cc1	-	-	-	-	-	-
O=C(c1cccc(Cl)c1)N1CCC(=O)N(C(CO)Cc2ccccc2)CC1 (configuration not stated)	.	-	.	.	.	.
CCOC(=O)c1c(N)sc(C(=O)Nc2ccccc2F)c1C	237.9	-	7.44	-	75.3	-
COc1cc(/C=N/NC(=O)Nc2ccccc2)ccc1OC(C)=O	-	-	-	142	-	-
O=C(COC(=O)c1cccc(S(=O)(=O)N2CCc3ccccc32)c1)NC1CCS(=O)(=O)C1 (configuration not stated)	-	.	-	-	-	-
Cn1nc2c3ccccc3n(Cc3ccc(F)cc3)c2nc1=S	.	-	.	.	.	.
CCOc1ccc2nc(SCC(=O)c3ccc(Cl)s3)sc2c1	-	-	-	-	-	-
COc1ccc(NC(=O)CN(C)CC(=O)Nc2ccc3c(c2)CCC3)cc1	-	-	-	-	-	-
Cc1scc(C(=O)N/N=C/c2ccco2)c1C	-	-	-	-	54	-
O=C(Nc1ccccc1-c1nc2ccccc2s1)c1ccco1	-	.	-	-	-	-
O=C(Cn1nnc2ccccc21)NCc1ccccc1	-	.	-	144.1	-	-
Cc1nn(Cc2ccccc2)c(Cl)c1C(=O)NCCc1ccccc1	-	-	4.3	149	-	-
c1ccc(Oc2ccc3ccccc3n2)cc1	-	-	-	136	-	-
COC(=O)c1ccc(NC(=O)Cc2ccc(C)cc2)cc1	-	.	-	-	-	-
Cc1cc(C)cc(NC(=S)N2CCC(C(=O)c3ccc(F)cc3)CC2)c1	.	-	.	.	.	.
CC(=O)c1cccc(NC(=S)NC(=O)c2ccc(C)cc2)c1	-	-	3.5	138	-	-
CCCCN1C(=O)Nc2ccccc2S1(=O)=O	-	-	-	-	-	-
O=C1c2ccccc2C(=O)C1c1ccnc2ccccc12	146	.	.	-	91	-
Cc1c(-c2ccccc2)n[nH]c1C(=O)NN	-	-	-	-	-	-
Cc1cc(C)cc(-n2c(C)cc(C(=O)CSc3nnnn3C)c2C)c1	-	-	-	-	-	-
SMILES	APP 5'UTR act	Pf gamet viab	NF-kB expr up	STAT1 activator	FLuc inh counter	FLuc act counter
Cc1ccc(OCCOc2ccc(Br)cc2)c([N+](=O)[O-])n1	-	-	-	135	-	-
CCc1ccc2nc(NC(=O)c3cc(C)on3)sc2c1	-	-	3.5	133	-	-
Cc1cc(C)n2nc(N)c(N=Nc3ccccc3)c2n1	.	-	.	.	.	.
COC(=O)c1ccc(/C=N\N2CCN(c3ccccc3)CC2)cc1	.	-	.	.	.	.
Cc1cc(OCC(=O)c2cccc(C(F)(F)F)c2)n2cnnc2n1	.	-	.	.	.	.
Clc1nc2ccccc2cc1-c1nnn(-c2ccccc2)n1	-	.	5	133	-	-
Cc1ccc(-n2nnc(-c3nccn3C)n2)cc1	-	-	4.2	-	88	-
NC1=NC(=Nc2ccc(Br)cc2)c2ccccc21	-	.	-	-	53	-
CCOC(=O)c1nc(-c2ccc(OC)c(OC)c2)no1	-	-	-	-	-	-
Cc1cc2ncc(-c3ccc(Cl)cc3)cn2n1	188	-	4.9	136	56	-
O=C(NC12CC3CC(CC(C3)C1)C2)c1ccc(-c2ccc(Cl)cc2)o1	-	-	-	130	-	-
O=C1/C(=C\c2ccc3c(c2)OCO3)CCC/C1=C/c1ccc2c(c1)OCO2	-	.	-	-	-	-
CN1CCN(Cc2cc(COCc3ccccc3)c3cccnc3c2O)CC1	-	-	5.3	-	-	-
O=c1cc(-c2ccc(O)cc2)oc2ccc(O)cc12	-	-	4.1	150	-	-
Fc1ccc(NC2=NCCCCC2)cc1	-	-	-	-	-	-
Clc1ccc(OCc2cn3ccccc3n2)c2ncccc12	-	-	-	145	-	-
c1ccc2nc(-c3nc4ccccc4[nH]3)ccc2c1	192	.	4.2	-	94	-
CCOC(=O)c1c(N)sc(C(=O)Nc2ccccc2)c1C	221.8	-	7.1	-	84.2	-
CCOc1ccc(NC(=O)c2cccnc2Cl)c([N+](=O)[O-])c1	-	.	-	-	-	-
COc1ccc(-c2cn3cc(C(F)(F)F)cc(Cl)c3n2)cc1	150	-	9	150	-	-
Oc1ccc(Br)cc1-c1cc(-c2ccccc2)n[nH]1	-	-	-	-	-	-
Cc1cc(N/N=C/c2ccc(O)cc2O)nc(-c2ccccc2O)n1	-	.	-	-	64	-
Cc1cccc(NC(=O)c2ccc(N3CCOCC3)c([N+](=O)[O-])c2)n1	-	-	-	-	-	-
CC(=O)Nc1ccc(S(=O)(=O)N2C(=O)c3cccc4cccc2c34)cc1	.	-	.	.	.	.
O=C1CC[C@@H](OCc2ccccc2)CCN1CC[C@H](Sc1ccccc1)c1ccccc1	.	-	.	.	.	.
SMILES	APP 5'UTR act	Pf gamet viab	NF-kB expr up	STAT1 activator	FLuc inh counter	FLuc act counter
COCC(=O)Nc1ccc(OCc2ccccc2)cc1	-	-	-	131	-	-
Nn1c(SCc2ccccc2)nnc1-c1ccccn1	-	-	-	131	-	-
COc1ccc2c(c1)CCc1c(C(=O)NCC(C)C)noc1-2	177.9	-	6.27	-	-	-
c1cnc2nc(-c3ccc4c(c3)OCO4)cn2c1	-	-	-	136	55	-
CC1(C)CN(c2ccsc2C(=O)O)C1=O	-	.	-	-	-	-
Cc1cc(/C=C(/C#N)C(=O)Nc2ccccc2)c(C)n1-c1cccnc1	-	.	-	150	50	-
Cc1cc(C)c2c(N)c(C(=O)Nc3nccs3)sc2n1	-	-	-	-	94	-
CCOc1ccc2nc(SCC(=O)c3cccs3)sc2c1	-	.	4.4	131	-	-
O=C(c1cc2cc([N+](=O)[O-])ccc2oc1=O)n1cccn1	-	.	-	-	-	-
